Only some compounds are listed: those with a hit (about 5.8% of all), similar ones and a draw of the others.
T cruzi growth-1: T. cruzi proliferation inhibition. T. cruzi beta-gal in NIH3T3, GalScreen luminescence, 90 h. inhibition, % at 8.34 µM. hit rate 5.9% among 77,000;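 active = mean inhibition above about 93%, with at least 55% of replicates each passing it, limit read from the data, passing the limit was not always enough; inconclusive = only one of those two conditions holds; inactive = neither condition holds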
KDM4C inh: inhibitors of human demethylase GASC-1 KDM4C | Q9H3R0 | hit rate 0.15% among 96,000 | AID 720574 | inhibition, % at 12.5 µM | GST-KDM4C 2-372, H3K9me3 peptide, LANCE TR-FRET;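 active = mean replicate inhibition above about 25%, with at least 55% of replicates also reaching it, limit read from the data, passing the limit was not always enough; inconclusive = only one of those two conditions met; inactive = neither condition met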
Target sequence (Q9H3R0 2-372 limits assumed): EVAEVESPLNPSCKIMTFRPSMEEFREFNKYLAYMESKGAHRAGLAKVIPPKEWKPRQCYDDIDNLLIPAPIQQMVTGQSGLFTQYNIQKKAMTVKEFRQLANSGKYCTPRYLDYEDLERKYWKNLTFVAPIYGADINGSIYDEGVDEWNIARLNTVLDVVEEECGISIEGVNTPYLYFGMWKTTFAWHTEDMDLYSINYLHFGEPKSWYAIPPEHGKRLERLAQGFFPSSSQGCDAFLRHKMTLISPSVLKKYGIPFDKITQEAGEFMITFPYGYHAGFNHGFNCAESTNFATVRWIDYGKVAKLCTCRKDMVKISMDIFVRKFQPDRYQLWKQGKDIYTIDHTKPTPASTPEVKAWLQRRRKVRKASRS
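Material: N-terminal GST-fused human GASC-1 (KDM4C) fragment, residues 2-372. Input: 10 nM enzyme. Incubation: enzyme reaction 30 min, then detection 60 min, both room temperature. Doses: one test concentration per compound. Read-out basis: inhibition from TR-FRET ratio decrease. Detection: LANCE TR-FRET, excitation 340 nm, emissions 618 and 671 nm.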
Pf Dd2 inh: inhibitors of Plasmodium falciparum Dd2 growth. P. falciparum Dd2 growth, SYBR Green, 72 h; stronger effect = lower value. activity change, % at 10 µM. hit rate 2.3% among 94,000. AID 1159554; in the data active = activity change below about -80%; inconclusive = no clear call, values can overlap the other calls
IDH1 mut inh: blocks human IDH1 R132H reductase activity; hit rate 0.18% among 70,000; inhibition, % at 10 µM; diaphorase/resazurin fluorescence, 60 min; O75874; in the data active = inhibition above about 34%; inconclusive = no clear call, values can overlap the other calls; inactive = below about 11%;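 also: 0% = DMSO and 100% = no enzyme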
T cruzi growth-2: blocks T. cruzi growth in NIH3T3 host cells; hit rate 72% among 5,600; AID 651739; shares compounds with T cruzi growth-1; T. cruzi beta-gal in NIH3T3, GalScreen luminescence, 90 h; inhibition, % at 8.35 µM;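 active = mean replicate inhibition above about 95% and at least 55% of replicates individually reaching it, limit read from the data; inconclusive = only one of the two criteria is met; inactive = neither criterion is met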
T cruzi growth-3: blocks T. cruzi growth in NIH3T3 host cells. shares compounds with T cruzi growth-1. T. cruzi beta-gal in NIH3T3, GalScreen luminescence, 90 h. inhibition, % at 2.09 µM. hit rate 21% among 5,600;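 active = mean inhibition above about 95%, with at least 55% of replicates also reaching it, limit read from the data; inconclusive = meets just one of the two conditions; inactive = meets neither condition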;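 also: plate controls were neutral control median for no effect and positive control median for full effect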
NIH3T3 tox: kills mouse NIH/3T3 fibroblasts; NIH/3T3 viability, CellTiter-Glo ATP luminescence, 90 h; shares compounds with T cruzi growth-1; AID 651742; hit rate 14% among 5,600; cytotoxicity (signal decrease), % at 8.35 µM;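 active = mean signal decrease across replicates above about 35% based on untreated-well scatter, with enough replicates individually passing, limit read from the data; inconclusive = no rule stated though some were filed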;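 also: 0% = median of neutral control wells and 100% = median of positive control wells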
3T3 cytotox 2: NIH/3T3 (mouse) viability loss; NIH/3T3 viability, CellTiter-Glo ATP luminescence, 90 h; hit rate 56% among 5,600; inhibition, % at 24.9 µM; shares compounds with T cruzi growth-1;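 active = mean loss of cell viability signal at or above a set limit, and enough replicates individually reaching it; inconclusive = meets only the mean limit or only the replicate share; inactive = meets neither condition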;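 also: 0% = median of neutral control wells and 100% = median of positive control wells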
* = called active by the depositor; ? = inconclusive; / = no result shown.

SMILES	T cruzi growth-1	KDM4C inh	Pf Dd2 inh	IDH1 mut inh	T cruzi growth-2	T cruzi growth-3	NIH3T3 tox	3T3 cytotox 2
Cn1cnc(S(=O)(=O)N2CCCCN3[C@H](C2)[C@@H](c2ccc(-c4ccccc4)cc2)[C@@H]3CO)c1	106.4*	0.2	19.9	/	99.5*	-13.1	2.4	11.2
COc1ccc(-c2nnc(SCC(=O)c3ccc(Cl)cc3)n2-c2ccc(C)cc2)cc1OC	/	/	/	0.3	/	/	/	/
C[C@H](CO)N1C[C@H](C)[C@H](CN(C)Cc2ccc(Oc3ccccc3)cc2)Oc2ccc(NC(=O)Cc3cn(C)c4ccccc34)cc2C1=O	?	-1.0	-55.7	/	103.8*	58.9	24.5	43.3*
CCC(=O)N1CC[C@@H]2[C@H]1c1cc(-c3ccccc3F)ccc1N(C)[C@@H]2CO	100.2*	1.1	30.4	/	104.3*	15.9	-10.2	9.2
CCOC(=O)c1ccccc1NC(=O)C(C)Oc1ccc2c(C)cc(=O)oc2c1 (stereo unspecified)	/	/	/	1.2	/	/	/	/
O=C(N/N=C/c1cccc(O)c1)c1ccccn1	/	/	/	-0.1	/	/	/	/
CC(C)CC#Cc1ccc2c(c1)O[C@@H](CN(C)C(=O)NC(C)C)[C@@H](C)CN([C@H](C)CO)S2(=O)=O	50.9	0.2	-25.1	-4.1	/	/	/	/
CSc1cccc(NC(=O)CNS(=O)(=O)c2ccc(F)cc2)c1	/	/	/	-0.1	/	/	/	/
Cc1noc(C)c1S(=O)(=O)N(C)C[C@@H]1OCc2ccccc2-c2c(n(C)c3ccccc23)C(=O)N([C@@H](C)CO)C[C@H]1C	11.4	-0.4	17.2	0.1	/	/	/	/
N#Cc1ccc(-c2ccc(C3[C@@H]4CN(C(=O)Nc5ccc(C(F)(F)F)cc5)C[C@H]3N4)cc2)cc1 (stereo partly specified)	/	-20.5	?	/	/	/	/	/
C[C@H](CO)N1C[C@H](C)[C@H](CN(C)Cc2ccc(Cl)c(Cl)c2)Oc2ccc(NC(=O)Nc3ccc(C(F)(F)F)cc3)cc2C1=O	103.1*	-1.7	-5.0	-4.3	97.7*	109.3*	33.2	107.5*
COCC(=O)N1CCCCN2[C@@H](CO)[C@H](c3ccc(C#Cc4ccccc4)cc3)[C@@H]2C1	97.2*	-1.0	37.4	/	?	10.4	32.9	62.1*
CC(C)CC#Cc1ccc2c(c1)O[C@H](CN(C)Cc1ccncc1)[C@H](C)CN([C@@H](C)CO)S2(=O)=O	?	0.4	-69.7	4.0	95.4*	88.4	48.6*	97.4*
COc1ccc(S(=O)(=O)N(C)CC(=O)Nc2cc([N+](=O)[O-])ccc2C)cc1C	/	/	/	0.0	/	/	/	/
COc1ccccc1CNC(=O)C[C@@H]1CC[C@@H]2[C@H](COC[C@H](O)CN2Cc2cccc(-c3ccncc3)c2)O1	117.4*	3.0	/	/	82.7	73.0	-12.1	55.4*
Cc1cccc(-c2ccc([C@@H]3[C@@H](CO)N4CCCCN(C(=O)c5cccnc5)C[C@H]34)cc2)c1	?	0.9	11.1	/	55.9	-11.9	10.6	30.3*
CCC(=O)N1CC[C@@H]2[C@H]1c1cc(-c3cccc(F)c3)ccc1N(C)[C@H]2CO	62.0	1.0	-1.6	/	/	/	/	/
O=C(c1ccccn1)N1CC[C@@H]2[C@H](CO)Nc3ccc(-c4ccccc4F)cc3[C@@H]21	83.9	-0.2	-5.1	/	/	/	/	/
CCn1c(SCC(=O)Nc2ccc(I)cc2)nnc1-c1ccccc1F	/	/	/	0.0	/	/	/	/
C[C@@H]1CCCCO[C@H](CN(C)Cc2ccccc2)[C@H](C)CN([C@@H](C)CO)C(=O)c2cc(NS(=O)(=O)c3ccc(Cl)cc3)ccc2O1	102.5*	-1.8	-35.1	-0.3	91.9	88.5	28.3	102.8*

High-throughput results deposited in PubChem by Broad Institute.
